This is a sample that favours compounds with a hit; in the whole collection about 3% have one here.
UBC13 polyUb = inhibitors of human UBC13 polyubiquitin chain formation; 330,000 tested, 0.47% active; P61088; inhibition, % at 20 µM; TR-FRET; in the data active = inhibition above about 45%, passing the limit was not always enough
Target sequence (P61088 whole entry, looked up): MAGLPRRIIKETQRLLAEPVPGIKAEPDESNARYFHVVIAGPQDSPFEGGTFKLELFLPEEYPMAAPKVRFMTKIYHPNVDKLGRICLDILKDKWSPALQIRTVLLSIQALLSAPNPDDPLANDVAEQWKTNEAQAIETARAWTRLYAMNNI
SENP8 block-1 = inhibitors of human SENP8 protease | recombinant SENP8, Nedd8 substrate fluorescence | inhibition, % at 20 µM | 360,000 tested, 0.64% active | AID 602440; in the data active = inhibition mostly above about 40%, no sharp cut-off; inactive = mostly below about 27%
Apaf-1 inh = blocks human Apaf-1 apoptosome activity | AID 489030 | inhibition, % at 20 µM | O14727 | reconstituted apoptosome caspase-3 activity, DEVD-Rh110 fluorescence | 330,000 tested, 0.71% active; active = inhibition of at least 40% at 20 µM
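System: Apoptosome proteins | Medium: Hepes pH 7.5 with detergent and BSA | Also added: Cytochrome c trigger plus (Z-DEVD)2-Rh110 caspase-3 substrate | Incubation: 30 min compound preincubation, 50 min activation, room temperature | Detection: Rhodamine 110 fluorescence at Ex 480/Em 540 nm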
SENP7 inh = blocks the human protease SENP7; 330,000 tested, 1.5% active; recombinant SENP7, Z-RLRGG-aminoluciferin luminescence, 40 min; inhibition, % at 5 µM; AID 434973;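 active = inhibition above about 50% at the single test dose, limit read from the data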
SENP6 inh = blocks the human protease SENP6. Q9GZR1. Recombinant SENP6 catalytic domain, aminoluciferin luminescence. inhibition, % at 10 µM. 330,000 tested, 1.8% active. AID 2599;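 active = inhibition above about 50% at the single tested dose, limit read from the data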
Target sequence (Q9GZR1 628-1112 limits assumed): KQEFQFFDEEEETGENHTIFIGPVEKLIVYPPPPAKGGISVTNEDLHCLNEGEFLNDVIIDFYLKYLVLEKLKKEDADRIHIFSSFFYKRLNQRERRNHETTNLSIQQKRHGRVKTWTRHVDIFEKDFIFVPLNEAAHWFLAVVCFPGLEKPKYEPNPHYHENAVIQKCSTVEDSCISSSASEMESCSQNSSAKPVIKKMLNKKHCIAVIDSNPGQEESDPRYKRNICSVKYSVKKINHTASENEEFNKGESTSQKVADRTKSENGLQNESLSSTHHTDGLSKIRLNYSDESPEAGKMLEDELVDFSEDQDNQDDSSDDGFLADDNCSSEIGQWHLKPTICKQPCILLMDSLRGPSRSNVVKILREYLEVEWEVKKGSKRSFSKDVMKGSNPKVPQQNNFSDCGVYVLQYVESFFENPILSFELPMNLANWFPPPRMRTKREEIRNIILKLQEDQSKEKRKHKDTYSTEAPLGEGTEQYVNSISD
SENP8 block-2 = inhibitors of human SENP8 protease; AID 2540; 330,000 tested, 1.2% active; purified SENP8, Z-RLRGG-aminoluciferin cleavage, luminescence; inhibition, % at 10 µM; Q96LD8; in the data active = inhibition above about 50%
Apaf-1 inh conf2 = Apaf-1 inhibition, single-dose confirmed | shares compounds with Apaf-1 inh | reconstituted apoptosome, caspase-3 DEVD-Rh110 fluorescence | inhibition, % at 20 µM | 1,800 tested, 25% active | AID 504614;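 active = mean inhibition of at least 40% at 20 µM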
Rh110 interf inh = interferes with Rh110 fluorescence, flagging false Apaf-1 inhibitors. AID 504615. activation (fluorescence interference), % at 20 µM. 1,800 tested, under 10 active. shares compounds with Apaf-1 inh. Rh110 fluorescence interference, quenched caspase reaction;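 active = signal rise of 40% or more at 20 µM, treated as a fluorescence artifact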
Fluor interf inh = shows fluorescence interference in the Apaf-1 inhibitor assay format; shares compounds with Apaf-1 inh; fluorescence interference counterscreen, Apaf-1 assay format; IC50, µM; 460 tested, under 10 active; call rule not given here
A number is an active result; i = inactive; nt = no result given.

SMILES	UBC13 polyUb	SENP8 block-1	Apaf-1 inh	SENP7 inh	SENP6 inh	SENP8 block-2	Apaf-1 inh conf2	Rh110 interf inh	others
COCCn1c(N)c(C#N)c2nc3ccccc3nc21	i	i	51.7	i	i	i	i	i
CN(CC(=O)Nc1ccc(F)cc1)C(=O)C1CC(=O)N(Cc2ccccc2)C1 (centres undefined)	i	i	44	i	i	i	i	i
COc1ccc(Cl)c(-c2cc(C(=O)Nc3ccc(F)cc3)[nH]n2)c1	nt	i	nt	nt	nt	nt	nt	nt
CC(N=Cc1cccc(O)c1O)c1ccccc1 (centres undefined)	i	81.1	71.3	i	i	i	i	i
C=CCC[C@@H](Cc1ccc(F)cc1)C(=O)OC[C@@H]1CCCN1C(=O)[C@H](CC=C)CC(=O)N[C@H](CO)Cc1ccccc1	i	i	43.1	i	i	i	i	i
CCCN1CCN(C(=O)C2CCN(S(=O)(=O)c3c(C)noc3/C=C/c3ccc(C)cc3)CC2)CC1	i	i	60.9	i	i	i	i	i
O=C(NCc1ccc2c(c1)OCO2)c1ccccn1	i	i	i	i	i	i	nt	nt
O=C(c1ccc2nc(-c3ccco3)c(-c3ccco3)nc2c1)N1CCN(c2ccccc2)CC1	i	i	40	i	i	i	i	i
CC[C@]12c3[nH]c4ccc(OC)cc4c3CCN1C(=O)C(CC(=O)NC/C=C(\C)CCC=C(C)C)C[C@@H]2C(=O)N1CCN(C(=O)c2ccco2)CC1 (some centres undefined)	nt	i	40	i	nt	nt	i	i
CC(C)CCN1C(=O)c2ccccc2C1c1nnnn1C(C)C (centres undefined)	nt	i	nt	nt	nt	nt	nt	nt
Cc1nn(Cc2c(F)c(F)c(F)c(F)c2F)c(C)c1NC(=O)c1cccc(COc2ccc(Cl)cc2)c1	i	i	i	i	i	i	nt	nt
COc1ccc(C(=O)COC(=O)CCCN=C2NS(=O)(=O)c3ccccc32)c(OC)c1	i	i	51	i	i	i	i	i
CCOc1ccc(S(=O)(=O)/N=C(/Nc2ccc(OC)cc2)c2ccccc2)cc1	i	i	i	i	i	i	nt	nt
COc1ccc(Cl)cc1NC(=O)C(C)N1CCN(C/C=C/c2ccccc2)CC1 (centres undefined)	i	i	42.9	i	i	i	i	i
COc1cc(C(=O)NC(C)c2ccc(-n3ccnc3)cc2)cc(OC)c1C (centres undefined)	i	i	41	i	i	i	i	i
O=C(NC(c1ccccc1)c1cnccn1)C1CCN(CCOc2ccc(Cl)cc2Cl)CC1 (centres undefined)	nt	i	nt	nt	nt	nt	nt	nt
Cc1cccc(NC(=O)CNC(=O)c2ccc3c(c2)OCO3)n1	i	i	i	i	i	i	nt	nt
CCN1/C(=C/c2ccc3ccccc3[n+]2CC)C=Cc2ccccc21	i	42.3	40.7	i	i	i	i	i
Cc1cc2cc(CNC(=O)NC3CCCCC3)ccc2n1C	i	i	50.8	i	i	i	i	i
Cc1ccc(S(=O)(=O)N2CCN(c3nc(CN4CCCC4)nc4sc(C)c(C)c34)CC2)cc1	i	i	47.8	i	i	i	i	i
CCC1Nc2ncnc(N3CCN(c4ccccc4)CC3)c2N(Cc2ccccc2)C1=O (centres undefined)	i	i	60	i	i	i	i	i
O=C(O)c1cc(NN=Nc2cccc(S(=O)(=O)O)c2)cc([N+](=O)[O-])c1	i	i	i	i	i	i	nt	nt
CN=C1S/C(=C\c2ccc(N3CCOCC3)c(F)c2)C(=O)N1C	i	i	i	i	i	i	nt	nt
N#Cc1c(N)n(CCNC(=O)c2cccs2)c2nc3ccccc3nc12	i	i	89.8	i	i	i	i	i
CCCCNC(=O)NNC(=O)COc1cc(C)cc(C)c1	i	i	i	i	i	i	nt	nt
SMILES	UBC13 polyUb	SENP8 block-1	Apaf-1 inh	SENP7 inh	SENP6 inh	SENP8 block-2	Apaf-1 inh conf2	Rh110 interf inh	others
O=C(C[C@H]1C[C@H](C(=O)N2CCCCC2)[C@@]2(CCc3ccccc3)c3[nH]c4ccc(Cl)cc4c3CCN2C1=O)NCCCn1ccnc1	nt	i	61	i	nt	nt	i	i
N#C/C(=C\c1cccc2ccccc12)c1nn(-c2ccccc2)c(N)c1C#N	i	nt	i	i	i	i	nt	nt
NC1=CC(=O)C(=O)c2ccccc21	nt	i	nt	nt	nt	nt	nt	nt
COc1ccc(C(CNC(=O)C2CC(=O)N(Cc3ccccc3)C2)N2CCCC2)cc1 (centres undefined)	i	i	61.5	i	i	i	i	i
O=C(NC(c1ccc(-c2ccccc2)cc1)c1cnccn1)C1CCN(CCCOc2ccccc2)CC1 (centres undefined)	nt	i	nt	nt	nt	nt	nt	nt
CC1=NN(c2ccccc2)C(=O)/C1=C\c1cn(CCC#N)nc1-c1ccc(Cl)cc1	i	i	80	i	i	i	i	i
COc1ccc2nc(NC(=O)c3ccccc3[N+](=O)[O-])sc2c1	i	i	i	i	i	i	nt	nt
O=C1NCCN1c1ccccc1	nt	i	nt	nt	nt	nt	nt	nt
CC(C)N(C(=O)[C@H]1C[C@H](CC(=O)NCCCN(C)C)C(=O)N2CCc3c([nH]c4cc(-c5ccco5)ccc34)[C@]12C)C(C)C	nt	i	52	i	nt	nt	i	i
O=C1CC(c2ccc(O)cc2)Oc2cc(O)cc(O)c21 (centres undefined)	i	i	i	i	i	i	nt	nt
O=S(=O)(/N=C/N1CCOCC1)c1ccc(Cl)cc1	i	i	43	i	i	i	i	i
COCCOC(=O)N/C=C\c1nc2ccccc2c(=O)[nH]1	i	i	i	i	i	i	nt	nt
CC1=NN(c2ccccc2)C(=O)C1	i	49.1	41.3	i	i	i	i	i
O=C(Nc1ccncc1)c1cc(-c2cccc(Br)c2)nc2ccccc12	i	i	47.2	i	i	i	i	i
COc1ccc(-c2n[nH]nc2C2=CC(=O)CC(C)(C)C2)cc1	nt	i	nt	nt	nt	nt	nt	nt
Clc1ccc(OCCSc2nnnn2C2CCCCC2)cc1	i	i	65	i	i	i	i	i
Clc1ccccc1-c1nn2c(-c3ccncc3)nnc2s1	i	i	46.7	i	i	i	63.5	i	Fluor interf inh=i
O=C(Cc1cc(=O)[nH][nH]1)N/N=C/c1cccc2ccccc12	i	i	54	i	i	i	i	i

Screening results (PubChem BioAssay)
